The record followed here is PubChem BioAssay.

Unmarked numbers belong to inactive results. Records with an inconclusive call do not appear. Active and inactive are the calls of the source.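 The calls were made as follows, unless noted: active = inhibition over a set limit, the all-compound mean plus 3 SD, in both replicate runs; inconclusive = over that limit in just one replicate run; inactive = at or under that limit in both runs.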

Assay [1] is described as follows: S. cerevisiae growth inhibition in permissive medium (OD615), pilot counter-assay for S. cerevisiae lifespan shortening project, permissive growth control (AID 705;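 active = growth inhibition above 25% in both replicates, a cutoff set 3 SD above the mean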). To be noted: OD615, 24 h, at 10 µM, active compounds read high. In a few lines: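 Test system: Saccharomyces cerevisiae strain carrying genetically modified DeaD replicative-lifespan system; buffer or medium: SC raffinose/galactose permissive medium; dosing: one dose 10 µM, DMSO 0.25% final; times: 24 h exposure, 30 °C; measured by: OD at 615 nm; read-out basis: growth inhibition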

Assay [2] can be described thus: S. cerevisiae growth inhibition in restrictive medium, OD615, pilot screen, restrictive growth control, yeast lifespan reduction project (AID 706;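 active = growth inhibition above a set limit, 3 SD over mean compound inhibition, in both replicates, cut at about 43% in these data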;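 also: modified DeaD lifespan yeast strain shifted to restrictive glucose medium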). The settings on record: OD615, 48 h, at 10 µM, active compounds read high. In a few lines:
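material = engineered S. cerevisiae DeaD strain | buffer or medium = glucose-based CSMM-D restrictive medium | dosing = one concentration, 10 µM final, 0.25% DMSO | schedule = 4 h pre-growth plus 48 h compound exposure, 30 °C | detection = OD615 absorbance reading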

The nature of assay [3]: doxorubicin toxicity protection in MRP-1 cells – H69AR cells, CellTiter-Glo, duplicate, MRP-1 activator project, pilot screen (AID 807;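 active = viability increase at or above a cutoff of the median across tested compounds plus 3 SD, cut at about 8.5% in these data, passing the limit was not always enough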;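 also: compound pretreatment 18-22 h then 72 h combined with doxorubicin; 0% = doxorubicin alone and 100% = vehicle without doxorubicin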). To be noted: H69AR viability with doxorubicin, CellTiter-Glo luminescence; at 10 µM; active compounds read high. A general note: In ATP-based viability assays light output follows the ATP content of the culture.
Assay [4] can be described thus: viability of HCT116 without oncogenic beta-catenin – human colon tumor cells, pilot screen (AID 823;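 active = cell viability at or below a set limit in both duplicate runs, the limit being the all-compound median minus 4 SD, cut at about 23% in these data, passing the limit was not always enough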;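 also: 0% = wells killed by 20 µM Hyamine and 100% = untreated DMSO cell wells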). To be noted: HCT116 beta-catenin knockout viability, CellTiter-Glo, 60 h; at 10 µM; active compounds read low.
Assay [5] is described as follows: viability of PTEN-null HCT116 cells – cell-based, HCT116 clonal line, CellTiter-Glo, pilot screen (AID 824;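 active = viability at or below 27.92% in each of two runs, the all-compound median minus 4 SD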;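 also: 0% = 20 µM Hyamine control and 100% = vehicle cell control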). To be noted: HCT116 PTEN-deleted viability, 60 h, at 10 µM, active compounds read low.
Assay [6] in a line: RAM pathway blockade in budding yeast – dse1pr::URA3 reporter, 5-FOA selection, pilot screen (AID 869).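 Also: 0% = DMSO wells with no growth and 100% = 10 µM 1-NA-PP1 with full growth; RAM network block rescues cells from 5-FOA so hits raise OD615 growth.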 To be noted: S. cerevisiae dse1pr::URA3 5-FOA growth, OD615, 2 d; at 10 µM; active compounds read high; strain carries analog-sensitive mutant Cbk1 kinase.
Assay [7] can be described thus: RAM signaling pathway blockade in yeast – S. cerevisiae, Pdr1DBD-CYC8 efflux-inhibited sensitized strain, primary screen (AID 1298;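 active = RAM network inhibition above 8.4% in each of two replicates, 3 SD over the compound average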;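 also: 0% = DMSO untreated cells without growth and 100% = 10 µM 1-NA-PP1 full growth; higher means more yeast growth rescued from 5-FOA killing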). To be noted: S. cerevisiae cbk1-as DSE1-URA3 strain, 5-FOA growth OD615, 2 d; at 50 µM; active compounds read high.

For the molecule `O=C(c1cc2nc(-c3ccco3)cc(C(F)(F)F)n2n1)N1CCCCCC1`, the figures for the growth inhibition in assay [1] and in assay [2] were -9.02% and -9.3%, respectively. Also, the viability increase in assay [3] was -3.73%. The results for the viability in assay [4] and in assay [5] were 86.3% and 83.7%, respectively. Further, in assay [6], the inhibition was 0.805%. In assay [7], the RAM network inhibition is 3.38%.

With `c1ccc(-c2cnnc(N3CCCCC3)n2)cc1`, the growth inhibition in assay [1] is -4.88%; in assay [2], 8.84%. The viability increase in assay [3] was -1.75%. Further, the viability in assay [4] is 102%; in assay [5] it was 97.4%. In assay [6], the inhibition was 0.13%. For the same molecule, in assay [7], the RAM network inhibition was 5.69%.

For the molecule `O=C(CCCCCn1c(=O)[nH]c2ccsc2c1=O)N1CCN(C2CCCCC2)CC1`, the growth inhibition in assay [1] was -5.63%; in assay [2] it was -0.345%. Besides, the viability increase in assay [3] was -1.81%. For the same molecule, the values for the viability in assay [4] and in assay [5] were 95.3% and 92.3%, respectively. For the same molecule, in assay [6], the inhibition is 1.38%. The RAM network inhibition in assay [7] is 3%.

`Cc1noc(C(=O)N2CC3(C)CC2CC(C)(C)C3)c1Cl` (configuration not stated): the growth inhibition was -13% in assay [1] and -13.2% in assay [2]. Also, the viability increase in assay [3] is 0.45%. The viability in assay [4] is 82.9%; in assay [5], 83%. Moreover, in assay [6], the inhibition was -0.145%. Also, the RAM network inhibition in assay [7] was 5.28%.

As to `COc1ccc(-c2cn3c(C)c(C(=O)N4CCN(c5ccccc5F)CC4)sc3n2)cc1`, the growth inhibition in assay [1] was 2.91%; in assay [2] it was -0.695%. For the same molecule, the viability increase in assay [3] is 0.81%. Also, the viability was 78.9% in assay [4] and 78% in assay [5]. For the same molecule, the inhibition in assay [6] was 2.13%. The RAM network inhibition in assay [7] is 18.2% (active).

On to `Cc1nn(C(=O)CN2C(=O)c3ccccc3C2=O)c(C)c1Br`, for which the values for the growth inhibition in assay [1] and in assay [2] were -4.13% and 3.1%, respectively. In assay [3], the viability increase is -1.05%. In addition, the viability in assay [4] is 101%; in assay [5] it was 103%. Further, the inhibition in assay [6] was 0.84%. The RAM network inhibition in assay [7] is 4.29%.

With `N#CC1=C(N)OC2=C(C(=O)CCC2)C1c1ccsc1` (configuration not stated), the figures for the growth inhibition in assay [1] and in assay [2] were -7.86% and -3.94%, respectively. Besides, the viability increase in assay [3] is -1.81%. Also, the viability in assay [4] was 93.2%; in assay [5] it was 103%. The inhibition in assay [6] is 1.52%. The RAM network inhibition in assay [7] is 4.01%.

As for `Cc1ccc(C2/C(=C(/O)c3ccc(Br)cc3)C(=O)C(=O)N2Cc2ccco2)o1` (configuration not stated), the results for the growth inhibition in assay [1] and in assay [2] were -16.2% and 7.88%, respectively. For the same molecule, the viability increase in assay [3] is -6.07%. The viability in assay [4] was 55%; in assay [5] it was 65%. Also, the inhibition in assay [6] was 0.82%. The RAM network inhibition in assay [7] is -1.74%.

In the case of `CCNc1nc2c(c(=O)[nH]c(=O)n2C)n1Cc1ccc(F)cc1`, the growth inhibition is -8.34% in assay [1] and -8.31% in assay [2]. In addition, the viability increase in assay [3] is -3.05%. Moreover, the viability in assay [4] is 99%; in assay [5] it was 85.2%. Moreover, the inhibition in assay [6] was 0.035%. Besides, the RAM network inhibition in assay [7] was 4.88%.

On to `Cn1c(C(=O)N2CCN(C3CCCCC3)CC2)cc2c(=O)n(C)c3ccccc3c21`, for which the growth inhibition in assay [1] is -0.185%; in assay [2] it was 4.76%. The viability increase in assay [3] is -1.32%. Besides, the viability in assay [4] is 105%; in assay [5], 101%. In assay [6], the inhibition is 1.2%. The RAM network inhibition in assay [7] is 0.21%.

As for `CC(=O)C1C(c2ccc(OC(F)F)cc2)NC(=O)NC1(O)C(F)(F)F` (configuration not stated), the growth inhibition in assay [1] was 3.71%; in assay [2], -6.05%. Further, the viability increase in assay [3] is 0.74%. Moreover, the viability in assay [4] was 107%; in assay [5] it was 97.4%. The inhibition in assay [6] was 0.31%. For the same molecule, in assay [7], the RAM network inhibition is 5.93%.

For `Fc1ccc(OCc2nc(-c3ccc(Br)o3)no2)c(F)c1`, the figures for the growth inhibition in assay [1] and in assay [2] were -8.99% and -12.8%, respectively. The viability increase in assay [3] is 2.67%. In addition, the figures for the viability in assay [4] and in assay [5] were 99.5% and 97.7%, respectively. In addition, the inhibition in assay [6] was 0.82%. Besides, the RAM network inhibition in assay [7] was 3.12%.

As for `CC(C)N(Cc1nc(-c2ccccc2)no1)C(=O)COc1ccccc1`, the figures for the growth inhibition in assay [1] and in assay [2] were -12% and -11.7%, respectively. Also, the viability increase in assay [3] was -3.65%. Moreover, the viability in assay [4] was 88.2%; in assay [5], 89.7%. For the same molecule, in assay [6], the inhibition was 1.03%. Besides, the RAM network inhibition in assay [7] is 3.19%.

For the molecule `COc1ccc(N2CCN(C(=O)c3ccc4c(c3)OCO4)CC2)cc1`, the growth inhibition is -2.83% in assay [1] and 14.7% in assay [2]. Further, the viability increase in assay [3] is -0.77%. The viability in assay [4] was 97.8%; in assay [5] it was 100%. Moreover, the inhibition in assay [6] was 2.04%. Further, the RAM network inhibition in assay [7] was 0.86%.

With `O=C(CSc1nc2c(c(=O)n1-c1ccc(Br)cc1)SCC2)NCC1CCCO1` (configuration not stated), the growth inhibition in assay [1] is -11.1%; in assay [2], -8.53%. Besides, the viability increase in assay [3] is -1.02%. For the same molecule, the results for the viability in assay [4] and in assay [5] were 97.9% and 101%, respectively. Also, the inhibition in assay [6] is 1.69%. Moreover, the RAM network inhibition in assay [7] was 2.63%.

For `CCCC(=O)C1C(=O)CC(C)(C)C(c2cc(C)no2)C1=O` (configuration not stated), the growth inhibition is -22.4% in assay [1] and -12.9% in assay [2]. Moreover, the viability increase in assay [3] is 0.5%. Also, the viability was 103% in assay [4] and 98.7% in assay [5]. Further, in assay [6], the inhibition was -0.1%. In addition, the RAM network inhibition in assay [7] was -1.09%.

As usually defined, the viability is a read-out of living cells in per cent, often relative to untreated cells. In general, inhibition refers to the drop in the measured response relative to a control, in per cent.
